An excerpt weighted towards active compounds, which were near 4.1% of everything screened.
KCNQ1 block: blocks the human KCNQ1 potassium channel. P51787. hit rate 1.3% among 310,000. CHO-K1 KCNQ1, FluxOR thallium flux fluorescence; hits give high values. B-score at 10 µM. AID 2642;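 active means compounds whose thallium flux B-score, printed positive for inhibition, exceeds three library SD while starting fluorescence stays within three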;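 further: channel opened by potassium depolarization with thallium stimulus after 20 min compound exposure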
hERG protect: shields human hERG channel from block by proarrhythmic agents; CHO-hERG, FluxOR thallium flux, dofetilide IC70 present; AID 1511; Q12809; hit rate 0.51% among 310,000; activation (rescue from dofetilide block), less the hit threshold, % at 10 µM;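 active means activation above the mean of controls blocked by dofetilide plus 5 SD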;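 further: thallium influx through hERG after potassium depolarization seen as dye fluorescence rise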
Target sequence (Q12809 whole entry, looked up): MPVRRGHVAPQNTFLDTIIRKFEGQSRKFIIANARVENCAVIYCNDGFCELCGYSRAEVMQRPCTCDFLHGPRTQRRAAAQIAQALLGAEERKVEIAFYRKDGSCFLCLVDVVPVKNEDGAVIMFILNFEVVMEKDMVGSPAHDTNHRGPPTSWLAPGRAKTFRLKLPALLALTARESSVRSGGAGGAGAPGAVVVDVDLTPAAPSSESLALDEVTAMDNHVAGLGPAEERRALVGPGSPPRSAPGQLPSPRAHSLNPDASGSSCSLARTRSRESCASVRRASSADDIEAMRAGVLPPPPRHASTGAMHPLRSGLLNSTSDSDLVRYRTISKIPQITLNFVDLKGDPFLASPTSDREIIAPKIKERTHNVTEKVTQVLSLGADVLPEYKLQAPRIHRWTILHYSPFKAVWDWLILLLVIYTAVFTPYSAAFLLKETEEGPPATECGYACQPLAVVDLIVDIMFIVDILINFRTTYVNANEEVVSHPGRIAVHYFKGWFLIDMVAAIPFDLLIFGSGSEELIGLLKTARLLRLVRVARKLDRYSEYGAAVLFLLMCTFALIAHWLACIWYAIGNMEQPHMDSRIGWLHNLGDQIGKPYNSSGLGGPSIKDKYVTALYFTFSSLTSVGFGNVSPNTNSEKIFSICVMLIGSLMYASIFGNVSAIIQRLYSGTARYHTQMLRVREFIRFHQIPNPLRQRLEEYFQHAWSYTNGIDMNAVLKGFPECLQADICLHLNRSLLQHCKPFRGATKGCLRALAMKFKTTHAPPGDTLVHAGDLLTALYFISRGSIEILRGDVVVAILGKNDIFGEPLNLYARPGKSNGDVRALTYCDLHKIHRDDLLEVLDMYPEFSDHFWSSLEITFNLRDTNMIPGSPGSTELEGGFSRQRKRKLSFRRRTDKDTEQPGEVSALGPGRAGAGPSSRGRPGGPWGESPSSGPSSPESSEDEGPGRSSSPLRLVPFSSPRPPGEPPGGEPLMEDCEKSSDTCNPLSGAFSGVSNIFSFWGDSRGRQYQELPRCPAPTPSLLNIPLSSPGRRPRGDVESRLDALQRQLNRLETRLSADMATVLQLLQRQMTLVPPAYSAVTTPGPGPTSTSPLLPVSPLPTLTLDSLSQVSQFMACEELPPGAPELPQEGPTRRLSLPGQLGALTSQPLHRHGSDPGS
KCNQ1 pot: potentiates or activates the human KCNQ1 potassium channel | P51787 | B-score at 10 µM | CHO-K1 KCNQ1, thallium flux FluxOR fluorescence; hits give high values | hit rate 0.35% among 310,000;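 active means fluorescence ratio B-score, a plate-corrected score, at least three library SD, with initial intensity B-score within 5 SD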
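assay system = CHO-K1 cells stably expressing KCNQ1 | medium = assay buffer, equal DMSO in all wells | timing = 37 °C overnight plating, 90-min dark dye load, 20-min compound pretreatment | measured by = kinetic FluxOR thallium fluorescence, 10-s 1-Hz baseline, 110-s post-stimulus read | measure = fluorescence change relative to baseline, converted to B score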
KCNK3 inh: human KCNK3 channel inhibition, primary screen. CHO-KCNK3 thallium flux, FluxOR fluorescence; hits give low values. B-score at 10 µM. hit rate 0.84% among 340,000;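 active means B-score under library mean minus 4 SD, starting fluorescence ratio at most library mean plus 5 SD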;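 further: more negative B-score means stronger inhibition of thallium flux through KCNK3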
KCNK9 inh: inhibitors of human KCNK9 two-pore domain potassium channel; Q9NPC2; B-score at 10 µM; hit rate 1.2% among 310,000; AID 488922; HEK293 KCNK9, FluxOR thallium flux fluorescence; hits give low values;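 active means ratio B-score over 3 SD below the library mean, with starting fluorescence within 5 SD of its mean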;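 further: negative B-score means less thallium flux so channel inhibition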
Cl transport mod: KCC2 (human) Cl- transport modulation. KCC2 cells, thallium flux FluoZin-2 fluorescence. hit rate 2.2% among 190,000. B-score of Tl+ flux slope (higher = more flux/activation; lower = inhibition) at 10 µM;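 active means thallium flux slope and its plate-corrected score both differing from the plate sample mean at a set confidence after two filtering rounds, in either direction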;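 further: slope of fluorescence scaled to starting intensity during 10 to 20 s after thallium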
KCNK9 block conf: confirmation of human KCNK9 potassium channel inhibitors; shares compounds with KCNK9 inh; HEK293 KCNK9 cells, FluxOR thallium flux fluorescence; inhibition, % at 10 µM; hit rate 43% among 4,900;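 active means thallium signal inhibited by more than 5 SD of the compound-free buffer control wells, on both duplicate plates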;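 further: 0% = assay buffer control wells without compound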
Kir2-1 spec: tests whether KCNK9 modulators also affect mouse Kir2.1; shares compounds with KCNK9 inh; AID 492993; Kir2.1 cells, FluxOR thallium flux fluorescence; hit rate 4% among 4,900; inhibition, % at 10 µM;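 active means thallium signal drop more than 5 SD beyond the mean of the no-compound control wells, seen in both duplicate plates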;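 further: signal is fluorescence rise after thallium addition divided by baseline fluorescence; plate controls were assay buffer only for no effect and full block by chlorpromazine control for full effect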
KCNK9 uninduced: second check of KCNK9 modulator effects in non-induced HEK293 cells | inhibition, % at 10 µM | FluxOR thallium flux | shares compounds with KCNK9 inh | AID 492997 | hit rate 40% among 4,900;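 active means thallium signal drop beyond 5 SD of the untreated control mean, on both duplicate plates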;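 further: plate controls were buffer only IC0 wells for no effect and SID17386958 at its maximal inhibitory level for full effect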
Starred values were filed as active, the others as inactive; i = inactive; · = no result shown.

SMILES | KCNQ1 block | hERG protect | KCNQ1 pot | KCNK3 inh | KCNK9 inh | Cl transport mod | KCNK9 block conf | Kir2-1 spec | KCNK9 uninduced
CC(=O)Cc1nsc(NC(=O)c2ccccc2)n1 | i | -7 | i | i | i | 0.95 | · | · | ·
Cc1c(C(=O)Nc2nc3ccccc3[nH]2)cccc1[N+](=O)[O-] | i | -5 | i | i | -8.4* | 0.43 | 47%* | i | 26%*
Cc1ccc(S(=O)(=O)N(C)c2ccc(C(=O)N(CC(C)C)C3CCS(=O)(=O)C3)cc2)cc1 (centres undefined) | i | -4 | i | i | i | · | · | · | ·
Cc1ccc(/C=N/N2CCN(Cc3ccccc3)CC2)s1 | i | -16 | i | i | i | -0.53 | · | · | ·
Cc1cc(-c2nc3cc(F)ccc3s2)ccc1N | · | · | · | i | · | · | · | · | ·
COc1cc(OC)nc(Oc2ccccc2C(=O)Oc2cccc(C)c2)n1 | i | 0 | i | i | -9.5* | -1.4 | 34%* | i | 36%*
Cc1ccc(C)c(NS(=O)(=O)c2c(C)ccc3nsnc23)c1 | i | -11 | i | i | i | · | · | · | ·
O=C1C(=O)N(CCCn2ccnc2)C(c2ccc([N+](=O)[O-])cc2)/C1=C(\O)c1ccc2c(c1)OCCO2 (centres undefined) | · | · | · | i | · | · | · | · | ·
CCC(C)(C)n1nnnc1C(c1cccs1)N1CCc2ccccc21 (centres undefined) | i | -9 | i | i | -9.2* | -0.59 | 51%* | i | 36%*
CCCCC(=O)Nc1cccc(-c2nc3ncccc3o2)c1 | i | -23 | i | i | -11* | 0.19 | 34%* | i | i
NC(=O)CC(NC(=O)c1cccc(Br)c1)c1ccc(NC2CCCCCCC2)c([N+](=O)[O-])c1 (centres undefined) | i | 0 | i | i | i | · | · | · | ·
Cc1ccccc1NCC(=O)Nc1cc(S(=O)(=O)N2CCCCC2)ccc1C | · | · | · | i | · | · | · | · | ·
O=C(Nc1c(S(=O)(=O)c2ccc(Cl)cc2)csc1Br)c1ccccc1Cl | i | -5 | i | i | -11* | -1.4 | 38%* | i | 35%*
CCCN(CCC)C(=O)CC(c1ccccc1)c1ccc(C)cc1O (centres undefined) | i | -17 | i | i | i | -1.5 | · | · | ·
Cc1ccccc1C(=O)N1CCC(C(=O)Nc2ccc(F)cc2)CC1 | i | -16 | i | i | i | 0.15 | · | · | ·
CS(=O)(=O)Nc1ccc(C(=O)N2CC(=O)Nc3ccccc32)cc1 | i | -7 | i | i | i | · | · | · | ·
CCOC(=O)COc1c(OC)cc(Cl)cc1C1Nc2ccccc2C(=O)N1c1ccc(F)cc1 (centres undefined) | i | 0 | i | i | -12* | 0.041 | 64%* | i | 41%*
CCC(C)C(N)C(=O)N1CCCC1C(=O)NC(C(=O)O)C(C)CC (centres undefined) | · | · | · | i | · | · | · | · | ·
Clc1ncnc2c1oc1ccccc12 | i | -18 | i | i | i | · | · | · | ·
CCCN1CCN(C(=S)Nc2sc(CC)cc2C(=O)OC)CC1 | i | -13 | i | i | i | 0.76 | i | i | i
O=C1OC(CN(Cc2ccccc2)Cc2ccccc2)CN1N=Cc1ccc([N+](=O)[O-])o1 (centres undefined) | · | · | · | i | · | · | · | · | ·
COc1ccccc1/C=C/C(=O)c1ccc(Cl)cc1 | i | -10 | i | i | i | · | · | · | ·
Cc1ccc(OCCNC(=O)c2ccc3ccccc3n2)cc1 | i | -12 | i | i | i | · | i | i | i
N#CC(C(=O)NCCc1ccccc1)c1nc2ccccc2nc1N1CCOCC1 (centres undefined) | i | -7 | i | i | i | 0.97 | · | · | ·
CCCC(C)c1nnc(NC(=O)CCS(=O)(=O)c2ccccc2)s1 (centres undefined) | i | -5 | i | i | i | · | i | i | i
SMILES | KCNQ1 block | hERG protect | KCNQ1 pot | KCNK3 inh | KCNK9 inh | Cl transport mod | KCNK9 block conf | Kir2-1 spec | KCNK9 uninduced
Cc1ccc(CC(=O)c2ccc(Cl)cc2)cc1 | i | -7 | i | i | i | 0.16 | · | · | ·
COc1ccc([C@H]2CC(=O)C=C(c3ccccc3OC)C2)cc1OC | · | · | · | i | · | · | · | · | ·
COc1ccc(/C=N/NC(=O)c2nc(-c3ccccc3)cc(-c3ccccc3)n2)cc1O | i | -12 | i | i | -11* | -0.53 | 68%* | i | i
O=C(NC12CC3CC(CC(C3)C1)C2)c1cc(F)c(F)c(F)c1F | i | -1 | i | i | i | · | i | i | i
Cc1ccc(S(=O)(=O)Nc2ccc(S(=O)(=O)NCC3CCCO3)cc2)cc1 (centres undefined) | i | -4 | i | i | i | · | · | · | ·
Cc1ccc(CNC(=O)c2cc3c(-c4ccc(Cl)cc4)nn(C)c3s2)o1 | 11* | -3 | i | -12* | -12* | · | 56%* | i | 35%*
CC1=C(C(=O)Nc2ccccc2C)C(c2ccc(C)o2)N2C(=O)CSC2=N1 (centres undefined) | i | -6 | i | i | -8.3* | -0.29 | 38%* | i | 51%*
Cc1cc(C)c2nc(NNC(=O)c3ccc(S(=O)(=O)N4CC(C)CC(C)C4)cc3)sc2c1 (centres undefined) | i | -12 | i | i | i | -0.003 | i | i | i
Nc1ccc(S(=O)(=O)NN=Cc2ccccc2[N+](=O)[O-])cc1 | · | · | · | i | · | · | · | · | ·
Cc1ccc(C(=O)N2N=C(c3ccccc3)CC2(O)C(F)(F)F)o1 (centres undefined) | i | -13 | i | i | -11* | 1.6 | 55%* | i | 32%*
CCCCc1cc(O)c(CCCC)c(O)c1 | i | -3 | i | i | -12* | -0.11 | 64%* | i | 36%*
CC(C)c1nc2c(s1)CCc1onc(-c3ccc(Cl)cc3)c1-2 | i | -17 | i | i | i | · | · | · | ·
COC(=O)[C@]1(CC(C)C)N[C@H](c2ccc(-c3ccc(F)cc3)c(OC)c2)[C@@H]2C(=O)N(C)C(=O)[C@@H]21 | i | -4 | i | i | -9.1* | · | 38%* | i | 38%*
CN(CC(=O)Nc1cc(C(F)(F)F)ccc1-n1cncn1)Cc1ccccc1N1CCOCC1 | · | · | · | i | · | · | · | · | ·
COc1ccccc1NC(=O)Nc1nc(CC(=O)Nc2ccc(OC)c(OC)c2)cs1 | i | -12 | i | i | i | · | · | · | ·

Screening data from PubChem BioAssay.
